Among the data in PMC10099142 (ACS Omega, 2023) are IC50 values, retold here.

Molecules are shown by their SMILES. Where two headings read alike, the source gives them in different places.

Common to all, as to format: cell-based
Experiment [1] concerns 3T3-L1, a fibroblast cell line. The experiment is described as follows: Screening of toxicity in normal cell line. To be noted: Mus musculus, 3T3-L1, 72 h, read-out: IC50 3T3-L1 72 h. Put shortly: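 3T3-L1 fibroblasts are kept in DMEM with 5% FBS and antibiotics at 37 °C in humidified 5% CO2. They are seeded at 5 × 10^3 per well and grown to confluency, then treated with a range of test compound concentrations. MTT is added for 3 h after removing the medium, and formazan is dissolved in DMSO. A570 is read and percentage cell death is calculated.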

For experiment [2], the system named is human lung adenocarcinoma (A549). The experiment is described as follows: MTT assay, antiproliferative activity, A549. Put shortly: (§1)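 A549 cells are grown in DMEM and MDA-MB-231 cells in MEM, both with FBS and antibiotics, at 37 °C in humidified 5% CO2, then trypsinized. Cells are seeded at 5 × 10^3 per well and grown to confluency. They are exposed to a range of test compound concentrations for 24 h or 72 h, with 5-fluorouracil as reference. Medium is removed, MTT is added for 3 h, and formazan is dissolved in DMSO. A570 is read and percentage cell death is calculated.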
(Tetrazolium assays rely on reduction of a dye to a coloured formazan, in cell work by metabolically active cells.)

The test system of experiment [3] is human breast adenocarcinoma (MDA-MB-231). As to the kind of experiment: MTT assay, antiproliferative activity, MDA-MB-231. Put shortly: as §1

The IC50 is the concentration at which inhibition is half-maximal. Regarding `O=c1[nH]cc(F)c(=O)[nH]1` [5-fluorouracil], the IC50 in experiment [1] was found to be 41.4 ± 1.05 µM; in experiment [2] (A549, 24 h, read-out: IC50 A549 24 h), 747 ± 0.13 µM; in experiment [2] (A549, 72 h, read-out: IC50 A549 72 h), 17 ± 0.41 µM; in experiment [3] (MDA-MB-231, 24 h, read-out: IC50 MDA-MB-231 24 h), 885 ± 0.76 µM; in experiment [3] (MDA-MB-231, 72 h, read-out: IC50 MDA-MB-231 72 h), 29.01 ± 0.01 µM.
